Data published in ChEMBL document CHEMBL1142895, “Discovery of a new insecticide lead by optimizing a target-diverse scaffold: tetrazolinone derivatives” (2007).
The source made the active and inactive calls. The rule behind the calls is not given here.

Tests used:
[1] = system: Triticum aestivum; assay: Inhibition of root growth of Triticum aestivum at 100 mg/L; type: functional
Outline: (§1)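 Seeds of each species were grown in Petri dishes with 10 seeds per dish, at 28 °C, 70–80% RH, 16:8 h light:dark photoperiod and 3000 lx light for 5 days. Root and stem lengths were measured for the 10 seeds and averaged. Each test and its controls were run in three replicates, and the data were given probit analysis.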

[2] = system: Triticum aestivum; assay: Herbicidal activity against Triticum aestivum at 450 g ai/ha in greenhouse in vivo test; type: functional, organism-based
[3] = system: Cucumis sativus; assay: Inhibition of stem growth of Cucumis sativus at 100 mg/L; type: functional; outline: as §1
[4] = system: Radish; assay: Herbicidal activity against Raphanus sativus at 450 g ai/ha in greenhouse in vivo test; type: functional, organism-based
[5] = system: Radish; assay: Inhibition of stem growth of Raphanus sativus at 100 mg/L; type: functional; outline: as §1
[6] = system: Aphis; assay: Insecticidal activity against Aphis medicagini at 250 mg/L; type: functional
Outline: (§2)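 Groups of 10 of each species were placed in glass Petri dishes and sprayed with test solution using a Potter sprayer. After air-drying, they were held under normal rearing conditions. Mortality at 72 h was taken from the number and size of live larvae relative to untreated controls.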

[7] = system: Echinochloa crus-galli; assay: Herbicidal activity against Echinochloa crus-galli at 450 g ai/ha in greenhouse in vivo test; type: functional, organism-based
[8] = system: Cucumis sativus; assay: Herbicidal activity against Cucumis sativus at 450 g ai/ha in greenhouse in vivo test; type: functional, organism-based
[9] = system: Brassica rapa subsp. oleifera; assay: Inhibition of stem growth of Brassica campestris at 100 mg/L; type: functional; outline: as §1
[10] = system: Radish; assay: Inhibition of root growth of Raphanus sativus at 100 mg/L; type: functional; outline: as §1
[11] = system: Echinochloa crus-galli; assay: Inhibition of root growth of Echinochloa crus-galli at 100 mg/L; type: functional; outline: as §1
[12] = system: Tetranychus cinnabarinus; assay: Insecticidal activity against Tetranychus cinnabarinus at 250 mg/L; type: functional; outline: as §2
[13] = system: Cucumis sativus; assay: Inhibition of root growth of Cucumis sativus at 100 mg/L; type: functional; outline: as §1
[14] = system: Echinochloa crus-galli; assay: Inhibition of stem growth of Echinochloa crus-galli at 100 mg/L; type: functional; outline: as §1
[15] = system: Sorghum bicolor; assay: Inhibition of stem growth of Sorghum bicolor at 100 mg/L; type: functional; outline: as §1
[16] = system: Brassica rapa subsp. oleifera; assay: Herbicidal activity against Brassica campestris at 450 g ai/ha in greenhouse in vivo test; type: functional, organism-based
[17] = system: Sorghum bicolor; assay: Herbicidal activity against Sorghum bicolor at 450 g ai/ha in greenhouse in vivo test; type: functional, organism-based
[18] = system: Sorghum bicolor; assay: Inhibition of root growth of Sorghum bicolor at 100 mg/L; type: functional; outline: as §1
[19] = system: Brassica rapa subsp. oleifera; assay: Inhibition of root growth of Brassica campestris at 100 mg/L; type: functional; outline: as §1
[20] = system: Triticum aestivum; assay: Inhibition of stem growth of Triticum aestivum at 100 mg/L; type: functional; outline: as §1

Structure (SMILES) | inhibition at 100 µg/mL [1] | Activity [2] | inhibition at 100 µg/mL [3] | Activity [4] | inhibition at 100 µg/mL [5] | Activity [6] | Activity [7] | Activity [8] | inhibition at 100 µg/mL [9] | inhibition at 100 µg/mL [10] | inhibition at 100 µg/mL [11] | Activity [12] | inhibition at 100 µg/mL [13] | inhibition at 100 µg/mL [14] | inhibition at 100 µg/mL [15] | Activity [16] | Activity [17] | inhibition at 100 µg/mL [18] | inhibition at 100 µg/mL [19] | inhibition at 100 µg/mL [20]
O=c1n(Cc2nnc(SCc3cccc(Cl)c3)s2)nnn1-c1ccc(Cl)cc1 | 60% | inactive | 40% | inactive | 30% | 2.9% | inactive | inactive | 0% | 50% | 0% | 5.7% | 0% | 0% | 50% | inactive | inactive | 40% | 0% | 70%
CCCSc1nnc(Cn2nnn(-c3ccc(Cl)cc3)c2=O)s1 | 70% | inactive | 70% | inactive | 70% | 0% | inactive | inactive | 60% | 70% | 80% | 0% | 50% | 80% | 0% | inactive | inactive | 80% | 70% | 70%
O=c1n(Cc2nnc(SCc3ccccc3F)s2)nnn1-c1ccc(Cl)cc1 | 80% | inactive | 70% | inactive | 60% | 18.6% | inactive | inactive | 70% | 80% | 60% | 0% | 70% | 70% | 70% | inactive | inactive | 70% | 80% | 80%
O=c1c(Cn2nnn(-c3ccccc3Cl)c2=O)coc2ccccc12 | 0% | inactive | 0% | inactive | 30% | 13.3% | inactive | inactive | 30% | 50% | 0% | 2.9% | 0% | 0% | 30% | inactive | inactive | 50% | 50% | 30%
CCOC(=O)Cn1nnn(-c2ccc(Cl)cc2)c1=O | 30% | inactive | 0% | inactive | 40% | 8.3% | inactive | inactive | 70% | 80% | 0% | 0% | 0% | 0% | 20% | inactive | inactive | 20% | 85% | 30%
CO/C=C\C(C(=O)OC)c1ccccc1CSc1nnc(Cn2nnn(-c3ccc(Cl)cc3)c2=O)s1 (centres undefined) | 0% | inactive | 30% | inactive | 30% | 2.9% | inactive | inactive | 30% | 60% | 30% | 0% | 30% | 0% | 0% | inactive | inactive | 60% | 30% | 40%
C=CCn1nnn(-c2ccccc2Cl)c1=O | 50% | inactive | 60% | – | 0% | 1.7% | inactive | inactive | 60% | 0% | 0% | 98.6% | 0% | 0% | 0% | inactive | inactive | 0% | 0% | 50%
